Screening data: PubChem BioAssay, several laboratories
Only some compounds are listed: those with a hit (about 1.8% of all), similar ones and a draw of the others.
HTRA1 inhibitor: blocks human HTRA1 serine peptidase. AID 504803. Q92743. 340,000 tested, 0.5% active. recombinant HTRA1, FP-rhodamine activity-based probe, fluorescence polarization. inhibition, % at 5.96 µM; in the data active = inhibition above about 36%;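 note: 0% = enzyme with DMSO and 100% = wells lacking enzyme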
TCR CD3 inh: blocks the human TCR-CD3 interaction | 360,000 tested, 0.37% active | inhibition, % at 9.4 µM | TAMRA-labeled TCR probe fluorescence, biochemical;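 note: recombinant mutant TCR 2C K166C tagged with TAMRA read by polarization; 0% = receptor in buffer alone and 100% = receptor with positive control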
ARNT TACC3 PPI: ARNT/TACC3 interaction disruption; Q9Y6A5; AlphaScreen His-ARNT PAS-B/GST-TACC3 binding, luminescence; TACC3 fragment carries E629A point mutation; inhibition, % at 9.99 µM; 390,000 tested, 0.66% active; AID 623870;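 active = mean inhibition of replicates at least 50% and at least half of replicates each reaching 50%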;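 note: 0% = complete ARNT plus TACC3 wells and 100% = ARNT alone without TACC3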
ABHD4 inh: ABHD4 (mouse) inhibition, primary FP screen | Q8VD66 | 370,000 tested, 0.54% active | purified mABHD4, FP-Rh probe fluorescence polarization | inhibition, % at 8.92 µM | AID 720543;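 active = inhibition exceeding the mean over every tested compound plus 3 SD, cut at about 30% in these data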;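 note: 0% = plate median of compound wells and 100% = S159A mutant with DMSO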
Target sequence (Q8VD66 whole entry, looked up): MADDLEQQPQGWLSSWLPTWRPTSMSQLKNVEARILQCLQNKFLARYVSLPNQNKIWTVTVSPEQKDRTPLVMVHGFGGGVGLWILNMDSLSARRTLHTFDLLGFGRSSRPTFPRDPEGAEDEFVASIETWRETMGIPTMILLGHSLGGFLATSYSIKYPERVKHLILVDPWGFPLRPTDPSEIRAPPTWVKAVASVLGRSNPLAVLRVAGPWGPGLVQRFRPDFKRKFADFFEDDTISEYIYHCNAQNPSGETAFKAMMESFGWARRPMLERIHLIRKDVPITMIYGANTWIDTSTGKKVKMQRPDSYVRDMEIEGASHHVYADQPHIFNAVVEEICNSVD
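System: mouse ABHD4 enzyme, wild type / Medium: HEPES pH 7.0, NaCl, Pluronic buffer / Reagent: FP-Rh activity-based fluorescent probe / Control set: S159A mutant high control, sample median low control / Detection: fluorescence polarization with parallel and perpendicular emission, 525/598 nm / Schedule: 45 min + 60 min at 25 °C / Compound dosing: 8.92 µM, single dose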
SIAE inh: inhibitors of human sialic acid acetylesterase SIAE. 370,000 tested, 0.69% active. inhibition, % at 9.66 µM. SIAE FP-Rh probe binding, fluorescence polarization;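 active = inhibition above a cutoff: mean of compounds within the control limits plus 3 SD of those, cut at about 17% in these data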;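 note: 0% = plate median of compound wells and 100% = probe without SIAE protein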
BSA probe FL: BSA probe counter-screen for TCR-CD3 inhibitors | shares compounds with TCR CD3 inh | TAMRA-labeled BSA probe fluorescence counterscreen | inhibition, % at 9.4 µM | 1,200 tested, 10% active; in the data active = inhibition above about 23%;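 note: 0% = buffer low control and 100% = reference high control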
TCR-CD3 conf: confirmation of human TCR-CD3 interaction inhibitors; 1,200 tested, 48% active; AID 652036; inhibition, % at 9.4 µM; TAMRA-labeled TCR probe fluorescence binding assay; shares compounds with TCR CD3 inh
* hit, by the source's call; . = no result given. Cut-off read from the data, not from the text of the source, unless noted: active = inhibition above about 19%; inactive = the rest.

SMILES	HTRA1 inhibitor	TCR CD3 inh	ARNT TACC3 PPI	ABHD4 inh	SIAE inh	BSA probe FL	TCR-CD3 conf
Cc1ccccc1NS(=O)(=O)c1ccc(C(=O)N2CCC2)cc1	2	20*	-4	5	-10	2	1
Cc1ccc(S(=O)(=O)Nc2cccc3c2O[C@H](CN(C)Cc2ccc4c(c2)OCO4)[C@H](C)CN([C@H](C)CO)C3=O)cc1	.	.	-11	.	.	.	.
COc1ccc(NC(=O)Nc2ccc3c(c2)C(=O)N([C@@H](C)CO)C[C@H](C)[C@@H](CN(C)S(=O)(=O)c2ccc(OC)cc2)OCCCC[C@H](C)O3)cc1	.	.	-8	.	.	.	.
Cc1ccc(CNC(=O)c2ccc(CS(=O)(=O)c3ccccc3)o2)cc1	-6	2	-15	5	2	.	.
NNC(=O)c1nc[nH]c1C(=O)Nc1ccccn1	5	38*	48*	-3	-3	2	25*
COc1cccc(S(=O)(=O)N[C@H]2CC[C@@H](CCn3cc(-c4ccccc4)nn3)O[C@@H]2CO)c1	.	.	3	.	.	.	.
CC(=O)c1cccc(NC(=O)CSc2ccc(-c3ccco3)nn2)c1	-4	26*	2	18	5	3	6
CCN(CC)c1ccc2nc3ccc(N)cc3[n+](-c3ccccc3)c2c1	22	124*	26	11	-11	121*	97*
O=C(Nc1ccccn1)c1ccc(Cl)s1	0	-8	-19	-2	8	.	.
COc1cccc(CN2[C@H](CO)[C@@H]3c4ccccc4N(C(=O)C4CC4)C[C@@H]32)c1	.	.	3	.	.	.	.
CC(C(=O)N1CCCCC1)n1sc2ccccc2c1=O (configuration not stated)	7	31*	-3	-3	3	-1	1
CC(N=Cc1cc([N+](=O)[O-])ccc1O)c1ccccc1 (configuration not stated)	1	-1	.	7	7	.	.
Cc1cc(C(=O)N/N=C/c2cc(Br)cc([N+](=O)[O-])c2O)c2ccccc2n1	11	41*	27	44*	14	-10	43*
COc1ccc(Cl)cc1C(=O)NC(=S)Nc1cc(-c2nc3ccccc3[nH]2)ccc1C	-108	47*	-5	-72	-117	-4	3
COc1ccc(CN(C)C[C@H]2Oc3c(NS(=O)(=O)c4ccc(OC)cc4)cccc3C(=O)N([C@@H](C)CO)C[C@@H]2C)cc1	.	.	-1	.	.	.	.
CCCC#Cc1cnc2c(c1)C(=O)N([C@@H](C)CO)C[C@@H](C)[C@@H](CN(C)C(=O)Cc1cccnc1)O2	.	.	0	.	.	.	.
COc1cccc(/C=N/NC(=O)C(=O)N/N=C/c2cccc(OC)c2O)c1O	.	21*	40	14	-2	-8	19
CC(C)c1ccc(NC(=O)C(c2ccccc2)N2CCOCC2)cc1 (configuration not stated)	-4	24*	-1	-11	1	11	8
C[C@H]1CN([C@@H](C)CO)C(=O)c2cccc(NC(=O)Nc3ccc4c(c3)OCO4)c2O[C@@H]1CN(C)S(=O)(=O)c1ccc(F)cc1	.	.	5	.	.	.	.
C=CCNC(=S)NNC(=O)c1cccn(Cc2ccc(Cl)cc2Cl)c1=O	10	20*	.	15	5	-9	14
O=C(NC(C(=O)N/N=C/c1cc([N+](=O)[O-])ccc1O)c1n[nH]c(=O)c2ccccc12)c1ccccc1 (configuration not stated)	3	29*	68*	23	-8	-5	38*
Nc1cc2[nH]c(=O)c3ccccc3c2cc1[N+](=O)[O-]	5	5	15	9	-1	.	.
CN(C)c1ccc(C(=O)N/N=C/c2cc(Br)cc(Br)c2O)cc1	.	33*	.	20	-3	0	43*
CC1CCCN(C2=C(NS(=O)(=O)c3ccc(Br)cc3)C(=O)c3ccccc3C2=O)C1 (configuration not stated)	5	-7	7	1	14	.	.
Cc1cc2nc3c(=O)[nH]c(=O)[nH]c3nc2c([N+](=O)[O-])c1N	29	24*	38	18	12	85*	103*
